Values after ≈ are worked out from the molar mass of the structure shown.
Legend:
[1] = system: Ac2-L-Lys-D-Ala-D-Ala peptide; assay: Association constant with Ac2-L-Lys-D-Ala-D-Ala
In short: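 UV difference spectroscopy at 24 ± 2 °C in 4-cm unthermostated cells. Antibiotic was at 30 μM in 10% MeOH in sodium phosphate buffer, pH 9, and titrated with Ac2-L-Lys-D-Ala-D-Ala. ΔA was monitored at 294 nm. Ka was taken from the slope of a Scatchard plot.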

Enterococcus faecalis = assay: In vitro minimum inhibitory concentration against Streptococcus faecalis ATCC 7080; assay type: functional
Streptococcus pyogenes [2] = assay: In vitro minimum inhibitory concentration against Streptococcus pyogenes C 203; assay type: functional
Streptococcus pneumoniae = assay: In vitro minimum inhibitory concentration against Streptococcus pneumoniae UC41; assay type: functional
Escherichia coli = assay: In vitro minimum inhibitory concentration against Escherichia coli SKF 12140; assay type: functional
Proteus vulgaris = assay: In vitro minimum inhibitory concentration against Proteus vulgaris X 19 ATCC 881; assay type: functional
[3] = system: Staphylococcus epidermidis; assay: In vitro minimum inhibitory concentration against Staphylococcus epidermis ATCC 12228; assay type: functional
Streptococcus pyogenes [4] = assay: Subcutaneously administration into mice infected with Streptococcus pyogenes C 203; assay type: functional; settings: sc
In short: (§1)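 Mice (five per treatment group, five groups) infected intraperitoneally with about 10⁵ cells of Strep. pyogenes C 203, about 100× the LD50. ED50 (mg/kg) was calculated from the percentage of mice surviving at each dose on day 7.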

Staphylococcus aureus = assay: In vitro minimum inhibitory concentration against Staphylococcus aureus Tour; assay type: functional
Pseudomonas aeruginosa = assay: In vitro minimum inhibitory concentration against Pseudomonas aeruginosa ATCC 10145; assay type: functional
Streptococcus pyogenes [5] = assay: In vivo effective dose given perorally to mice infected with Streptococcus pyogenes C 203; assay type: functional; settings: po; in short: as §1
[6] = system: Staphylococcus haemolyticus; assay: In vitro minimum inhibitory concentration against Staphylococcus hemolyticus 602 cell line; assay type: functional; settings: strain 602

Ka [1] [M⁻¹]	MIC (Enterococcus faecalis) [µg/mL]	MIC (Streptococcus pyogenes [2]) [µg/mL]	MIC (Streptococcus pneumoniae) [µg/mL]	MIC (Escherichia coli) [µg/mL]	MIC (Proteus vulgaris) [µg/mL]	MIC [3] [µg/mL]	MIC (Staphylococcus aureus) [µg/mL]	MIC (Pseudomonas aeruginosa) [µg/mL]	SMILES	ED50 (Streptococcus pyogenes [4]) [mg/kg]	ED50 (Streptococcus pyogenes [5]) [mg/kg]	MIC [6] [µg/mL]
54000	0.25 (≈ 0.168 µM)	0.12 (≈ 0.0807 µM)	0.25 (≈ 0.168 µM)	64 (≈ 43.1 µM)	> 128	0.06 (≈ 0.0404 µM)	0.12 (≈ 0.0807 µM)		CC(=O)NC1C(O[C@@H]2c3ccc(c(Cl)c3)Oc3cc4cc(c3O)Oc3ccc(cc3Cl)C[C@H]3NC(=O)[C@H](N)c5ccc(O)c(c5)Oc5cc(O)cc(c5)[C@H](NC3=O)C(=O)N[C@H]4C(=O)N[C@H]3C(=O)N[C@@H]2C(=O)N[C@H](C(=O)NCCCN(C)C)c2cc(O)cc(O)c2-c2cc3ccc2O)OC(CO)C(O)C1O (stereo partly drawn)	2.2		
82000	0.5 (≈ 0.376 µM)	0.12 (≈ 0.0904 µM)	0.12 (≈ 0.0904 µM)	> 128	> 128	0.12 (≈ 0.0904 µM)	0.12 (≈ 0.0904 µM)	> 128	N[C@H]1C(=O)N[C@@H]2Cc3ccc(c(Cl)c3)Oc3cc4cc(c3O)Oc3ccc(cc3Cl)[C@@H](O)[C@@H]3NC(=O)[C@H](NC(=O)[C@@H]4NC(=O)[C@@H](NC2=O)c2cc(O)cc(c2)Oc2cc1ccc2O)c1ccc(O)c(c1)-c1c(O)cc(O)cc1[C@@H](C(=O)NC(CCC(=O)O)C(=O)O)NC3=O (stereo partly drawn)	5		
66000	0.12 (≈ 0.0615 µM)	0.06 (≈ 0.0308 µM)	0.12 (≈ 0.0615 µM)			0.06 (≈ 0.0308 µM)	0.12 (≈ 0.0615 µM)		CNCCCNC(=O)[C@H]1NC(=O)[C@H]2NC(=O)[C@H](NC(=O)[C@@H]3NC(=O)[C@H]4NC(=O)[C@@H](Cc5ccc(c(Cl)c5)Oc5cc3cc(c5O[C@@H]3O[C@@H](CO)[C@@H](O)[C@H](O)[C@@H]3NC(=O)CCCCCCC(C)C)Oc3ccc(cc3Cl)[C@H]2O[C@@H]2O[C@@H](CO)[C@@H](O)[C@H](O)[C@@H]2NC(C)=O)NC(=O)[C@H](N)c2ccc(O)c(c2)Oc2cc(O)cc4c2)c2ccc(O)c(c2)-c2c(O[C@H]3O[C@H](CO)[C@@H](O)[C@@H](O)[C@@H]3O)cc(O)cc21	0.14	112	0.12 (≈ 0.0615 µM)
34000	0.5 (≈ 0.33 µM)	0.5 (≈ 0.33 µM)	1 (≈ 0.66 µM)	> 128	> 128	0.12 (≈ 0.0792 µM)	0.12 (≈ 0.0792 µM)		CC(=O)NC1C(O[C@@H]2c3ccc(c(Cl)c3)Oc3cc4cc(c3O)Oc3ccc(cc3Cl)C[C@H]3NC(=O)[C@H](N)c5ccc(O)c(c5)Oc5cc(O)cc(c5)[C@H](NC3=O)C(=O)N[C@H]4C(=O)N[C@H]3C(=O)N[C@@H]2C(=O)N[C@H](C(=O)NCCN2CCOCC2)c2cc(O)cc(O)c2-c2cc3ccc2O)OC(CO)C(O)C1O (stereo partly drawn)			
	0.12 (≈ 0.0946 µM)	0.06 (≈ 0.0473 µM)	0.12 (≈ 0.0946 µM)	8 (≈ 6.3 µM)	64 (≈ 50.4 µM)	0.06 (≈ 0.0473 µM)	0.06 (≈ 0.0473 µM)	32 (≈ 25.2 µM)	CCNCCNC(=O)[C@H]1NC(=O)[C@H]2NC(=O)[C@H](NC(=O)[C@@H]3NC(=O)[C@H]4NC(=O)[C@@H](Cc5ccc(c(Cl)c5)Oc5cc3cc(c5O)Oc3ccc(cc3Cl)[C@H]2O)NC(=O)[C@H](N)c2ccc(O)c(c2)Oc2cc(O)cc4c2)c2ccc(O)c(c2)-c2c(O)cc(O)cc21	1.25		0.12 (≈ 0.0946 µM)
32000	1 (≈ 0.713 µM)	0.5 (≈ 0.357 µM)	1 (≈ 0.713 µM)	> 128	> 128	0.12 (≈ 0.0856 µM)	0.5 (≈ 0.357 µM)		CC(=O)N[C@@H]1[C@H](O[C@@H]2c3ccc(c(Cl)c3)Oc3cc4cc(c3O)Oc3ccc(cc3Cl)C[C@H]3NC(=O)[C@H](N)c5ccc(O)c(c5)Oc5cc(O)cc(c5)[C@H](NC3=O)C(=O)N[C@H]4C(=O)N[C@H]3C(=O)N[C@@H]2C(=O)N[C@H](C(=O)O)c2cc(O)cc(O)c2-c2cc3ccc2O)O[C@@H](CO)[C@@H](O)[C@@H]1O	2.46		
	0.12 (≈ 0.0925 µM)	0.06 (≈ 0.0463 µM)	0.06 (≈ 0.0463 µM)	4 (≈ 3.08 µM)	64 (≈ 49.3 µM)	0.06 (≈ 0.0463 µM)	0.06 (≈ 0.0463 µM)	64 (≈ 49.3 µM)	NCCCCCCNC(=O)[C@H]1NC(=O)[C@H]2NC(=O)[C@H](NC(=O)[C@@H]3NC(=O)[C@H]4NC(=O)[C@@H](Cc5ccc(c(Cl)c5)Oc5cc3cc(c5O)Oc3ccc(cc3Cl)[C@H]2O)NC(=O)[C@H](N)c2ccc(O)c(c2)Oc2cc(O)cc4c2)c2ccc(O)c(c2)-c2c(O)cc(O)cc21	0.54		0.12 (≈ 0.0925 µM)
	0.12 (≈ 0.0946 µM)	0.06 (≈ 0.0473 µM)	0.12 (≈ 0.0946 µM)	4 (≈ 3.15 µM)	32 (≈ 25.2 µM)	0.06 (≈ 0.0473 µM)	0.06 (≈ 0.0473 µM)	16 (≈ 12.6 µM)	CN(C)CCNC(=O)[C@H]1NC(=O)[C@H]2NC(=O)[C@H](NC(=O)[C@@H]3NC(=O)[C@H]4NC(=O)[C@@H](Cc5ccc(c(Cl)c5)Oc5cc3cc(c5O)Oc3ccc(cc3Cl)[C@H]2O)NC(=O)[C@H](N)c2ccc(O)c(c2)Oc2cc(O)cc4c2)c2ccc(O)c(c2)-c2c(O)cc(O)cc21	1.25		0.06 (≈ 0.0473 µM)
	0.12 (≈ 0.0967 µM)	0.06 (≈ 0.0483 µM)	0.12 (≈ 0.0967 µM)	4 (≈ 3.22 µM)	16 (≈ 12.9 µM)	0.03 (≈ 0.0242 µM)	0.06 (≈ 0.0483 µM)	16 (≈ 12.9 µM)	NCCNC(=O)[C@H]1NC(=O)[C@H]2NC(=O)[C@H](NC(=O)[C@@H]3NC(=O)[C@H]4NC(=O)[C@@H](Cc5ccc(c(Cl)c5)Oc5cc3cc(c5O)Oc3ccc(cc3Cl)[C@H]2O)NC(=O)[C@H](N)c2ccc(O)c(c2)Oc2cc(O)cc4c2)c2ccc(O)c(c2)-c2c(O)cc(O)cc21	1.25		0.12 (≈ 0.0967 µM)
120000	0.12 (≈ 0.0611 µM)	0.06 (≈ 0.0305 µM)	0.06 (≈ 0.0305 µM)			0.12 (≈ 0.0611 µM)	0.25 (≈ 0.127 µM)		CCOC(=O)CNC(=O)[C@H]1NC(=O)[C@H]2NC(=O)[C@H](NC(=O)[C@@H]3NC(=O)[C@H]4NC(=O)[C@@H](Cc5ccc(c(Cl)c5)Oc5cc3cc(c5O[C@@H]3O[C@@H](CO)[C@@H](O)[C@H](O)[C@@H]3NC(=O)CCCCCCC(C)C)Oc3ccc(cc3Cl)[C@H]2O[C@@H]2O[C@@H](CO)[C@@H](O)[C@H](O)[C@@H]2NC(C)=O)NC(=O)[C@H](N)c2ccc(O)c(c2)Oc2cc(O)cc4c2)c2ccc(O)c(c2)-c2c(O[C@H]3O[C@H](CO)[C@@H](O)[C@@H](O)[C@@H]3O)cc(O)cc21	0.1	> 300	
	0.12 (≈ 0.0935 µM)	0.06 (≈ 0.0468 µM)	0.12 (≈ 0.0935 µM)	2 (≈ 1.56 µM)	32 (≈ 24.9 µM)	0.06 (≈ 0.0468 µM)	0.06 (≈ 0.0468 µM)	16 (≈ 12.5 µM)	CNCCCN(C)C(=O)[C@H]1NC(=O)[C@H]2NC(=O)[C@H](NC(=O)[C@@H]3NC(=O)[C@H]4NC(=O)[C@@H](Cc5ccc(c(Cl)c5)Oc5cc3cc(c5O)Oc3ccc(cc3Cl)[C@H]2O)NC(=O)[C@H](N)c2ccc(O)c(c2)Oc2cc(O)cc4c2)c2ccc(O)c(c2)-c2c(O)cc(O)cc21	0.95		0.06 (≈ 0.0468 µM)
	0.12 (≈ 0.0946 µM)	0.06 (≈ 0.0473 µM)	0.12 (≈ 0.0946 µM)	4 (≈ 3.15 µM)	16 (≈ 12.6 µM)	0.06 (≈ 0.0473 µM)	0.06 (≈ 0.0473 µM)	16 (≈ 12.6 µM)	CNCCCNC(=O)[C@H]1NC(=O)[C@H]2NC(=O)[C@H](NC(=O)[C@@H]3NC(=O)[C@H]4NC(=O)[C@@H](Cc5ccc(c(Cl)c5)Oc5cc3cc(c5O)Oc3ccc(cc3Cl)[C@H]2O)NC(=O)[C@H](N)c2ccc(O)c(c2)Oc2cc(O)cc4c2)c2ccc(O)c(c2)-c2c(O)cc(O)cc21	0.95		0.25 (≈ 0.197 µM)
	0.12 (≈ 0.0946 µM)	0.12 (≈ 0.0946 µM)	0.12 (≈ 0.0946 µM)	16 (≈ 12.6 µM)	> 128	0.06 (≈ 0.0473 µM)	0.12 (≈ 0.0946 µM)	64 (≈ 50.4 µM)	CNCCN(C)C(=O)[C@H]1NC(=O)[C@H]2NC(=O)[C@H](NC(=O)[C@@H]3NC(=O)[C@H]4NC(=O)[C@@H](Cc5ccc(c(Cl)c5)Oc5cc3cc(c5O)Oc3ccc(cc3Cl)[C@H]2O)NC(=O)[C@H](N)c2ccc(O)c(c2)Oc2cc(O)cc4c2)c2ccc(O)c(c2)-c2c(O)cc(O)cc21	1.25		0.12 (≈ 0.0946 µM)
	0.12 (≈ 0.0906 µM)	0.06 (≈ 0.0453 µM)	0.12 (≈ 0.0906 µM)	8 (≈ 6.04 µM)	64 (≈ 48.3 µM)	0.06 (≈ 0.0453 µM)	0.06 (≈ 0.0453 µM)	32 (≈ 24.1 µM)	N[C@H]1C(=O)N[C@@H]2Cc3ccc(c(Cl)c3)Oc3cc4cc(c3O)Oc3ccc(cc3Cl)[C@@H](O)[C@@H]3NC(=O)[C@H](NC(=O)[C@@H]4NC(=O)[C@@H](NC2=O)c2cc(O)cc(c2)Oc2cc1ccc2O)c1ccc(O)c(c1)-c1c(O)cc(O)cc1[C@@H](C(=O)NCCCN1CCOCC1)NC3=O	1.4		0.12 (≈ 0.0906 µM)
	0.12 (≈ 0.0956 µM)	0.06 (≈ 0.0478 µM)	0.12 (≈ 0.0956 µM)	4 (≈ 3.19 µM)	32 (≈ 25.5 µM)	0.03 (≈ 0.0239 µM)	0.06 (≈ 0.0478 µM)	32 (≈ 25.5 µM)	CNCCNC(=O)[C@H]1NC(=O)[C@H]2NC(=O)[C@H](NC(=O)[C@@H]3NC(=O)[C@H]4NC(=O)[C@@H](Cc5ccc(c(Cl)c5)Oc5cc3cc(c5O)Oc3ccc(cc3Cl)[C@H]2O)NC(=O)[C@H](N)c2ccc(O)c(c2)Oc2cc(O)cc4c2)c2ccc(O)c(c2)-c2c(O)cc(O)cc21	2.2		0.06 (≈ 0.0478 µM)

From ChEMBL document CHEMBL1124366, “Synthesis and biological properties of N63-carboxamides of teicoplanin antibiotics. Structure-activity relationships” (J Med Chem, 1989)
